In ChEMBL document CHEMBL1926577, “Novel 1,3,4-heterodiazole analogues: synthesis and in-vitro antitumor activity” (2012):

What was measured:
Assay type in all cases: functional
CCRF-CEM = assay: Growth inhibition of human CCRF-CEM cells at 10 uM after 48 hrs by coulter counter method; conditions: read-out: GI
In short: (§1)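 NCI 60-cell-line panel, single dose. Compound dissolved first in DMSO, then diluted in phosphate-buffered saline so that every final dilution held under 1% DMSO. Duplicate wells received cells at 6 × 10⁴ cells/ml. Controls held PBS/DMSO at the same dilution. Plates were incubated 48 h at 37 °C under 5% CO₂. Cells were then diluted 10-fold in saline and counted on a Coulter counter, with counts corrected for the dilution. Results are given as percent growth inhibition.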

HL-60(TB) = assay: Growth inhibition of human HL-60(TB) cells at 10 uM after 48 hrs by coulter counter method; conditions: HL-60, 48 h, read-out: GI
In short: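 Single-dose screen on the NCI 60-line panel (leukemia subpanel). Compound is dissolved in DMSO and diluted in PBS, with final DMSO below 1%. Duplicate wells hold 6 × 10⁴ cells/ml at 37 °C, 5% CO₂, for 48 h. Cells are counted by Coulter counter after 10-fold saline dilution. Read-out is percent growth versus PBS/DMSO controls, expressed as % growth inhibition.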

K562 = assay: Growth inhibition of human K562 cells at 10 uM after 48 hrs by coulter counter method; conditions: K562, 48 h, read-out: GI; in short: as §1
MOLT-4 = assay: Growth inhibition of human MOLT4 cells at 10 uM after 48 hrs by coulter counter method; conditions: MOLT-4, 48 h, read-out: GI; in short: as §1
SR = assay: Growth inhibition of human SR cells at 10 uM after 48 hrs by coulter counter method; conditions: read-out: GI; in short: as §1
A549 = assay: Growth inhibition of human A549 cells at 10 uM after 48 hrs by coulter counter method; conditions: A549, 48 h, read-out: GI; in short: as §1
EKVX = assay: Growth inhibition of human EKVX cells at 10 uM after 48 hrs by coulter counter method; conditions: read-out: GI; in short: as §1
NCI-H226 = assay: Growth inhibition of human NCI-H226 cells at 10 uM after 48 hrs by coulter counter method; conditions: NCI-H226, 48 h, read-out: GI; in short: as §1
NCI-H23 = assay: Growth inhibition of human NCI-H23 cells at 10 uM after 48 hrs by coulter counter method; conditions: NCI-H23, 48 h, read-out: GI; in short: as §1
NCI-H322M = assay: Growth inhibition of human NCI-H322M cells at 10 uM after 48 hrs by coulter counter method; conditions: read-out: GI; in short: as §1
NCI-H522 = assay: Growth inhibition of human NCI-H522 cells at 10 uM after 48 hrs by coulter counter method; conditions: NCI-H522, 48 h, read-out: GI; in short: as §1
HCT-116 = assay: Growth inhibition of human HCT116 cells at 10 uM after 48 hrs by coulter counter method; conditions: HCT-116, 48 h, read-out: GI; in short: as §1
HCT-15 = assay: Growth inhibition of human HCT15 cells at 10 uM after 48 hrs by coulter counter method; conditions: HCT-15, 48 h, read-out: GI; in short: as §1
HT-29 = assay: Growth inhibition of human HT-29 cells at 10 uM after 48 hrs by coulter counter method; conditions: HT-29, 48 h, read-out: GI; in short: as §1
KM12 = assay: Growth inhibition of human KM12 cells at 10 uM after 48 hrs by coulter counter method; conditions: KM12, 48 h, read-out: GI; in short: as §1
SF-268 = assay: Growth inhibition of human SF268 cells at 10 uM after 48 hrs by coulter counter method; conditions: SF-268, 48 h, read-out: GI; in short: as §1
SF-295 = assay: Growth inhibition of human SF295 cells at 10 uM after 48 hrs by coulter counter method; conditions: SF-295, 48 h, read-out: GI; in short: as §1
SNB-19 = assay: Growth inhibition of human SNB19 cells at 10 uM after 48 hrs by coulter counter method; conditions: SNB-19, 48 h, read-out: GI; in short: as §1
SNB-75 = assay: Growth inhibition of human SNB75 cells at 10 uM after 48 hrs by coulter counter method; conditions: SNB-75, 48 h, read-out: GI; in short: as §1
U-251 = assay: Growth inhibition of human U251 cells at 10 uM after 48 hrs by coulter counter method; conditions: U-251, 48 h, read-out: GI; in short: as §1
LOX IMVI = assay: Growth inhibition of human LOXIMVI cells at 10 uM after 48 hrs by coulter counter method; conditions: read-out: GI; in short: as §1
Malme-3M = assay: Growth inhibition of human MALME-3M cells at 10 uM after 48 hrs by coulter counter method; conditions: read-out: GI; in short: as §1
M14 = assay: Growth inhibition of human M14 cells at 10 uM after 48 hrs by coulter counter method; conditions: M14, 48 h, read-out: GI; in short: as §1
MDA-MB-435 = assay: Growth inhibition of human MDA-MB-435 cells at 10 uM after 48 hrs by coulter counter method; conditions: MDA-MB-435, 48 h, read-out: GI; in short: as §1
SK-MEL-2 = assay: Growth inhibition of human SK-MEL-2 cells at 10 uM after 48 hrs by coulter counter method; conditions: SK-MEL-2, 48 h, read-out: GI; in short: as §1
SK-MEL-28 = assay: Growth inhibition of human SK-MEL-28 cells at 10 uM after 48 hrs by coulter counter method; conditions: SK-MEL-28, 48 h, read-out: GI; in short: as §1
SK-MEL-5 = assay: Growth inhibition of human SK-MEL-5 cells at 10 uM after 48 hrs by coulter counter method; conditions: SK-MEL-5, 48 h, read-out: GI; in short: as §1
UACC-257 = assay: Growth inhibition of human UACC257 cells at 10 uM after 48 hrs by coulter counter method; conditions: UACC-257, 48 h, read-out: GI; in short: as §1
UACC-62 = assay: Growth inhibition of human UACC62 cells at 10 uM after 48 hrs by coulter counter method; conditions: UACC-62, 48 h, read-out: GI; in short: as §1
IGROV-1 = assay: Growth inhibition of human IGROV1 cells at 10 uM after 48 hrs by coulter counter method; conditions: IGROV-1, 48 h, read-out: GI; in short: as §1
OVCAR-8 = assay: Growth inhibition of human OVCAR8 cells at 10 uM after 48 hrs by coulter counter method; conditions: OVCAR-8, 48 h, read-out: GI; in short: as §1
NCI/ADR-RES = assay: Growth inhibition of human NCI/ADR-RES cells at 10 uM after 48 hrs by coulter counter method; conditions: read-out: GI; in short: as §1
786-0 = assay: Growth inhibition of human 786-0 cells at 10 uM after 48 hrs by coulter counter method; conditions: 786-0, 48 h, read-out: GI; in short: as §1
A498 = assay: Growth inhibition of human A498 cells at 10 uM after 48 hrs by coulter counter method; conditions: A498, 48 h, read-out: GI; in short: as §1
ACHN = assay: Growth inhibition of human ACHN cells at 10 uM after 48 hrs by coulter counter method; conditions: read-out: GI; in short: as §1
CAKI-1 = assay: Growth inhibition of human Caki1 cells at 10 uM after 48 hrs by coulter counter method; conditions: CAKI-1, 48 h, read-out: GI; in short: as §1
SN12C = assay: Growth inhibition of human SN12C cells at 10 uM after 48 hrs by coulter counter method; conditions: read-out: GI; in short: as §1
TK-10 = assay: Growth inhibition of human TK10 cells at 10 uM after 48 hrs by coulter counter method; conditions: TK-10, 48 h, read-out: GI; in short: as §1
UO-31 = assay: Growth inhibition of human UO31 cells at 10 uM after 48 hrs by coulter counter method; conditions: UO-31, 48 h, read-out: GI; in short: as §1
PC-3 = assay: Growth inhibition of human PC3 cells at 10 uM after 48 hrs by coulter counter method; conditions: PC-3, 48 h, read-out: GI; in short: as §1
MCF7 = assay: Growth inhibition of human MCF7 cells at 10 uM after 48 hrs by coulter counter method; conditions: MCF7, 48 h, read-out: GI; in short: as §1
BT-549 = assay: Growth inhibition of human BT549 cells at 10 uM after 48 hrs by coulter counter method; conditions: BT-549, 48 h, read-out: GI; in short: as §1
T47D = assay: Growth inhibition of human T47D cells at 10 uM after 48 hrs by coulter counter method; conditions: read-out: GI; in short: as §1
MDA-MB-468 = assay: Growth inhibition of human MDA-MB-468 cells at 10 uM after 48 hrs by coulter counter method; conditions: MDA-MB-468, 48 h, read-out: GI; in short: as §1

Measured: inhibition of growth at 10 µM

NC1=CC(N)=NC2SC(c3ccc(Cl)cc3)=NN12 (stereo not drawn)
13.1%: NCI-H226
19.9%: SR | NCI-H522
< 10%: CCRF-CEM | A549 | EKVX | NCI-H23 | NCI-H322M | HCT-116 | HCT-15 | KM12 | SF-268 | SF-295 | SNB-19 | SNB-75 | U-251 | LOX IMVI | Malme-3M | M14 | MDA-MB-435 | SK-MEL-5 | UACC-257 | UACC-62 | OVCAR-8 | NCI/ADR-RES | 786-0 | A498 | ACHN | CAKI-1 | SN12C | TK-10 | MCF7 | BT-549 | T47D | MDA-MB-468
21.9%: UO-31
14.3%: PC-3
22.3%: IGROV-1
34.1%: HL-60(TB)
17.4%: SK-MEL-28
26.9%: K562
11.8%: HT-29
27.5%: SK-MEL-2
20.6%: MOLT-4

O=C1N=C2OC(c3ccc(Cl)cc3)=NN2C1=O
11.7%: UO-31
13.6%: K562
12.1%: SR
< 10%: CCRF-CEM | MOLT-4 | A549 | EKVX | NCI-H226 | NCI-H23 | NCI-H322M | NCI-H522 | HCT-116 | HCT-15 | HT-29 | KM12 | SF-268 | SF-295 | SNB-19 | SNB-75 | U-251 | LOX IMVI | Malme-3M | M14 | MDA-MB-435 | SK-MEL-2 | SK-MEL-28 | SK-MEL-5 | UACC-257 | UACC-62 | IGROV-1 | OVCAR-8 | NCI/ADR-RES | 786-0 | A498 | ACHN | CAKI-1 | SN12C | TK-10 | PC-3 | MCF7 | BT-549 | T47D | MDA-MB-468
15%: HL-60(TB)
